From ChEMBL document CHEMBL3351873, “Synthesis, biological evaluation and molecular docking of novel chalcone-coumarin hybrids as anticancer and antimalarial agents” (Eur J Med Chem, 2014)
Calls of active or inactive are those of the source. The calls are words filed in the database; no cut-off is given here.

How the values were obtained:
[1] = (§1) Cytotoxicity against human HuCCa1 cells assessed as reduction in cell viability after 48 hrs by MTT assay; type: functional, cell-based; details: HuCC-A1, 48 h
Method in brief: (§2)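 Adherent cells plated at 10,000–20,000 cells/well and allowed 24 h at 37 °C (5% CO₂) before an equal volume of medium with serially diluted compound was added. Etoposide and/or doxorubicin were positive controls and DMSO the negative control. After a further 48 h, surviving cells were measured by MTT. IC50 is the concentration giving 50% growth inhibition relative to the DMSO control.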

HepG2 [2] = assay: Cytotoxicity against human HepG2 cells assessed as reduction in cell viability after 48 hrs by MTT assay; type: functional, cell-based; details: for IC50: HepG2, 48 h; method in brief: as §2
A549 = assay: Cytotoxicity against human A549 cells assessed as reduction in cell viability after 48 hrs by MTT assay; type: functional, cell-based; details: for IC50: A549, 48 h; method in brief: as §2
[3] = (§3) Cytotoxicity against human MOLT3 cells assessed as reduction in cell viability after 48 hrs by XTT assay; type: functional, cell-based; details: MOLT-3, 48 h
Method in brief: (§4)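 Suspension cells plated at 10,000–20,000 cells/well and pre-incubated 24 h at 37 °C, 5% CO₂. Serial compound dilutions were added in an equal volume of medium, with etoposide and/or doxorubicin as positive controls and DMSO as negative control, then incubated 48 h more. Viable cells were read by XTT. IC50 is taken as 50% growth inhibition versus the DMSO control.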

Plasmodium falciparum = assay: Antimalarial activity against multidrug-resistant Plasmodium falciparum K1 after 24 hrs by [3H]hypoxanthine incorporation assay; type: functional, organism-based
Method in brief: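 P. falciparum K1 kept in RPMI 1640 with 20 mM HEPES, NaHCO₃, 10% human serum and 3% erythrocytes at 37 °C under 3% CO₂, passaged daily. Early ring-stage parasites (1% parasitemia, 1.5% erythrocytes) were exposed to compound (0.1% DMSO final) for 24 h. [3H]hypoxanthine was then added for a further 24 h. Incorporation was counted by scintillation and expressed as percent parasite growth.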

Vero = assay: Cytotoxicity against african green monkey Vero cells assessed as reduction in cell viability after 4 days by green fluorescent protein detection method; type: cell-based; details: chlorocebus sabaeus, 96 h
Method in brief: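 GFP-expressing Vero cells (stably transfected with pEGFP-N1) seeded at 3.3 × 10⁴ cells/mL onto compounds prediluted in 0.5% DMSO; 4 days at 37 °C, 5% CO₂. Fluorescence read at ex 485/em 535 nm, day-0 background subtracted. IC50 from dose-response curves over 6 concentrations (3-fold serial dilutions). Ellipticine positive control, 0.5% DMSO negative control.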

HuCC-A1 = assay: as §1; type: functional, cell-based; method in brief: as §2
HepG2 [4] = assay: Ratio of etoposide IC50 to compound IC50 for human HepG2 cells assessed as reduction in cell viability after 48 hrs by MTT assay; type: functional
MOLT-3 = assay: as §3; type: functional, cell-based; method in brief: as §4
[5] = Plasmodium falciparum, K1, read-out: IC50

SMILES	IC50 [1]	Activity (HepG2 [2])	Activity (A549)	IC50 [3]	IC50 (Plasmodium falciparum; [5])	Activity (Vero)	Activity (HuCC-A1)	IC50 (HepG2 [2])	IC50 (Plasmodium falciparum)	IC50 (A549)	IC50 (Vero)	Ratio IC50 (HepG2 [4])	Activity (MOLT-3)
COc1ccc(/C=C/C(=O)c2cccc(-n3cc(COc4cc(=O)oc5ccccc45)nn3)c2)c(OC)c1OC	6.13 µM	inactive	inactive	1.13 µM	7.47 µM	Non-toxic	–	–	–	–	–	–	–
COc1ccc(/C=C/C(=O)c2ccc(-n3cc(COc4cc(=O)oc5ccccc45)nn3)cc2)c(OC)c1OC	–	–	inactive	12.3 µM	1.6 µM	Non-toxic	inactive	22.9 µM	–	–	–	–	–
COc1cc(/C=C/C(=O)c2ccc(-n3cc(COc4ccc5ccc(=O)oc5c4)nn3)cc2)cc(OC)c1OC	–	inactive	inactive	79.5 µM	–	Non-toxic	inactive	–	Not Active	–	–	–	–
COc1ccc(/C=C/C(=O)c2cccc(-n3cc(COc4ccc5ccc(=O)oc5c4)nn3)c2)cc1OC	33.4 µM	inactive	inactive	3.12 µM	–	Non-toxic	–	–	Not Active	–	–	–	–
C[C@H]1[C@@H](O)O[C@@H]2O[C@@]3(C)CC[C@H]4[C@H](C)CC[C@@H]1[C@@]24OO3 [ARTENIMOL]	–	–	–	–	0.0011 µM	–	–	–	–	–	–	–	–
COc1cc([C@@H]2c3cc4c(cc3[C@@H](O[C@@H]3O[C@@H]5CO[C@@H](C)O[C@H]5[C@H](O)[C@H]3O)[C@H]3COC(=O)[C@H]23)OCO4)cc(OC)c1O [ETOPOSIDE]	–	–	–	0.051 µM	–	–	–	–	–	–	–	–	–
COc1cccc(/C=C/C(=O)c2cccc(-n3cc(COc4ccc5ccc(=O)oc5c4)nn3)c2)c1OC	11.1 µM	–	–	5.16 µM	6.63 µM	–	–	15.7 µM	–	31.4 µM	35 µM	–	–
COc1ccc(/C=C/C(=O)c2cccc(-n3cc(COc4ccc5ccc(=O)oc5c4)nn3)c2)c(OC)c1OC	–	inactive	inactive	3.89 µM	13 µM	Non-toxic	inactive	–	–	–	–	–	–
COc1ccc(/C=C/C(=O)c2ccc(-n3cc(COc4ccc5ccc(=O)oc5c4)nn3)cc2)c(OC)c1OC	–	inactive	inactive	22.5 µM	–	Non-toxic	inactive	–	Not Active	–	–	–	–
COc1cccc(/C=C/C(=O)c2cccc(-n3cc(COc4cc(=O)oc5ccccc45)nn3)c2)c1OC	2.36 µM	–	–	0.53 µM	4.73 µM	–	–	4.26 µM	–	18.1 µM	3.91 µM	7	–
COc1cc(/C=C/C(=O)c2ccc(-n3cc(COc4cc(=O)oc5ccccc45)nn3)cc2)cc(OC)c1OC	–	inactive	inactive	6.58 µM	–	Non-toxic	inactive	–	Not Active	–	–	–	–
COc1cccc2c1C(=O)c1c(O)c3c(c(O)c1C2=O)C[C@@](O)(C(=O)CO)C[C@@H]3O[C@H]1C[C@H](N)[C@H](O)[C@H](C)O1 [DOXORUBICIN]	0.83 µM	–	–	–	–	–	–	–	–	–	–	–	–
COc1cccc(/C=C/C(=O)c2ccc(-n3cc(COc4ccc5ccc(=O)oc5c4)nn3)cc2)c1OC	4.81 µM	–	–	–	–	Non-toxic	–	8.18 µM	Not Active	7.95 µM	–	–	inactive
COc1ccc(/C=C/C(=O)c2cccc(-n3cc(COc4cc(=O)oc5ccccc45)nn3)c2)cc1OC	38.6 µM	inactive	inactive	3.91 µM	–	Non-toxic	–	–	Not Active	–	–	–	–
Cc1c2ccncc2c(C)c2c1[nH]c1ccccc12 [ELLIPTECINE]	–	–	–	–	–	–	–	–	–	–	1.94 µM	–	–
